Assay outcomes: PubChem, several laboratories
Most compounds without a hit are left out; they make up all but 1.8% or so of the library.
CXCR6 block: CXCR6 (human) receptor inhibition. O00574. CHO-K1 PathHunter CXCR6 beta-arrestin, luminescence. inhibition, % at 20 µM. 0.36% of 360,000 active. AID 602244; in the data active = inhibition above about 34%, passing the limit was not always enough;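 note: antagonist mode with CXCL16 agonist at 10 nM final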
Beta2AR agonist: activates human beta-2 adrenergic receptor causing internalization | response, % (no concentration beside the values) | 0.43% of 340,000 active | Am2.2-beta2AR cells, FAP receptor internalization, flow cytometry | P07550;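 active = response above a set limit, near 3 SD of response in nonfluorescent compounds, cut at about 42% in these data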
APJ agonist: activates the human apelin receptor APJ | 0.11% of 330,000 active | P35414 | CHO-K1 APJ PathHunter beta-arrestin, luminescence; 0% DMSO wells, 100% apelin | activation, % at 20 µM;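 active = activation more than six SD over the plate average, tested at 20 µM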
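Test system – PathHunter CHO-K1 APJ (AGTRL-1) beta-arrestin reporter cells · Input – 1000 cells/well · Compound – single test compound dose, 20 µM final, 1% DMSO · Times – compound stimulation 90 min at 25 °C, detection 60 min · Technique – beta-gal luminescence · Read-out basis – APJ–arrestin association signal · Control set – negative DMSO alone, positive Apelin-13 at 10 nM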
APJ antag: antagonists of human APJ apelin receptor | P35414 | CHO-K1 APJ beta-arrestin complementation, luminescence | inhibition, % at 20 µM | 0.32% of 330,000 active | AID 2521;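 active = inhibition above about 40% at 20 µM, limit read from the data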;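 note: cells challenged with 10 nM apelin-13 agonist together with compound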
CCR6 antagonist: blocks CCL20-driven beta-arrestin recruitment at human CCR6; CHO-K1 CCR6 PathHunter beta-arrestin, luminescence, CCL20-stimulated; inhibition, % at 20 µM; 0.49% of 340,000 active;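 active = compounds whose inhibition of the agonist-driven luminescence signal at 20 µM reaches about 50%, limit read from the data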;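 note: cells stimulated with CCL20 at 14 nM final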
EBI2 antag: antagonists of human EBI2 receptor. AID 651636. EBI2 beta-arrestin recruitment, luminescence, 7a,25-OHC stimulated. 0.81% of 360,000 active. inhibition, % at 5 µM. P32249; in the data active = inhibition above about 38%;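 note: enzyme fragment complementation signal reports receptor beta-arrestin coupling in cells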
Target sequence (P32249 whole entry, looked up, the tested form may be a part): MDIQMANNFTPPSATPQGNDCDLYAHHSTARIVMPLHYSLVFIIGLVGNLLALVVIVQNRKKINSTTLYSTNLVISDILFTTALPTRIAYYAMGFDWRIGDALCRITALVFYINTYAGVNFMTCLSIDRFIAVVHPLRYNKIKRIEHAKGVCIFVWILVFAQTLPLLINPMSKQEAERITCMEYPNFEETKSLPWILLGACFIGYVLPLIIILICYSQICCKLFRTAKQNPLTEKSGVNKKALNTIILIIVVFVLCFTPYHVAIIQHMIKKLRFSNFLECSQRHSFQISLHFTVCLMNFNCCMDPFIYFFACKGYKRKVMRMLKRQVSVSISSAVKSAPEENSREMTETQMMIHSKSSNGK
Beta2AR ag CP1: agonists of human beta-2 adrenergic receptor; Am2.2-beta2AR cells, FAP surface receptor, flow cytometry; active compounds read low; percent response (surface receptor), % at 10 µM; 25% of 1,100 active; shares compounds with Beta2AR agonist; AID 540358;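 active = surface receptor percent response at or below 58%, roughly 3 SD from nonfluorescent compounds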
FAP fluor counter: flagged in Am2.2 fluorescence counterscreen for beta-2AR agonists; Am2.2 cells, FAP fluorogen flow cytometry; active compounds read low; calls only at 10 µM; 1,100 tested, under 10 active; shares compounds with Beta2AR agonist; AID 588765;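 active = percent response below a set limit in fluorescence channel 1 and below 50% in channel 8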
A number is an active result.

How did Cc1ccc(S(=O)(=O)N(C)CC(=O)N2CCN(c3ccccn3)CC2)cc1 do in these assays?
CXCR6 block: inactive; Beta2AR agonist: 99; APJ agonist: inactive; APJ antag: inactive; CCR6 antagonist: inactive; EBI2 antag: inactive; Beta2AR ag CP1: 16; FAP fluor counter: inactive

Results for CC(C)N(C(C)C)S(=O)(=O)c1ccc(NC(=O)c2cnccn2)cc1 ?
CXCR6 block: inactive; Beta2AR agonist: inactive; APJ agonist: inactive; APJ antag: inactive; CCR6 antagonist: inactive; EBI2 antag: inactive

How did O=C(N/N=C/c1coc2ccccc2c1=O)c1ccccc1 do in these assays?
CXCR6 block: inactive; Beta2AR agonist: inactive; APJ agonist: inactive; APJ antag: inactive; CCR6 antagonist: inactive; EBI2 antag: inactive

How did CCOc1cc(CNCC(O)c2ccccc2)cc(Cl)c1OC (configuration not stated) do in these assays?
CXCR6 block: inactive; Beta2AR agonist: inactive; APJ agonist: inactive; APJ antag: inactive; CCR6 antagonist: inactive; EBI2 antag: inactive; Beta2AR ag CP1: inactive; FAP fluor counter: inactive

Results for CCc1ccc(NC(=O)C(C)OC(=O)CCC(=O)c2cccs2)cc1 (configuration not stated) ?
CXCR6 block: inactive; Beta2AR agonist: inactive; APJ agonist: inactive; APJ antag: inactive; CCR6 antagonist: inactive; EBI2 antag: inactive

Results for Cc1ccccc1N=C/C=C1/C=C(c2ccccc2)OC(C)(C)O1 ?
CXCR6 block: inactive; Beta2AR agonist: 43; APJ agonist: inactive; APJ antag: inactive; CCR6 antagonist: inactive; EBI2 antag: inactive; Beta2AR ag CP1: inactive; FAP fluor counter: inactive

Results for CN(CC(=O)N1CCN(c2ccc(F)cc2)CC1)S(=O)(=O)c1ccc(F)cc1 ?
CXCR6 block: inactive; Beta2AR agonist: inactive; APJ agonist: inactive; APJ antag: inactive; CCR6 antagonist: inactive; EBI2 antag: inactive; Beta2AR ag CP1: inactive; FAP fluor counter: inactive

What do the screens show for `CCCCC[C@@H](C)N1C[C@H](COCc2ccccc2)Oc2cc(N3CCC[C@H]3CO)ccc2S1(=O)=O`?
CXCR6 block: inactive; EBI2 antag: inactive

What do the screens show for `COc1ccc(NC(=O)c2cccc(N3C(=O)c4cccc([N+](=O)[O-])c4C3=O)c2)cc1`?
CXCR6 block: inactive; Beta2AR agonist: inactive; APJ agonist: inactive; APJ antag: inactive; CCR6 antagonist: inactive; EBI2 antag: inactive; Beta2AR ag CP1: inactive; FAP fluor counter: inactive

What do the screens show for `COc1ccc(CCn2c(=O)[nH]c3cc(C(=O)NCCN4CCOCC4)ccc3c2=O)cc1OC`?
CXCR6 block: inactive; Beta2AR agonist: 69; APJ agonist: inactive; APJ antag: inactive; CCR6 antagonist: inactive; EBI2 antag: inactive; FAP fluor counter: inactive

Results for Cc1ccc(C(=O)Nc2cccnc2)cc1Cl ?
CXCR6 block: inactive; Beta2AR agonist: inactive; APJ agonist: inactive; APJ antag: inactive; CCR6 antagonist: inactive; EBI2 antag: inactive

How did O=[N+]([O-])c1ccc(/C=N/Nc2nc(NCc3ccccc3)nc(N3CCOCC3)n2)cc1 do in these assays?
CXCR6 block: inactive; Beta2AR agonist: inactive; APJ agonist: inactive; APJ antag: inactive; CCR6 antagonist: inactive; EBI2 antag: inactive

How did CCC1CCCCN1CCCNC(=O)c1ccc(/C=C2/Sc3ccccc3NC2=O)cc1 (configuration not stated) do in these assays?
CXCR6 block: inactive; Beta2AR agonist: 44; APJ agonist: inactive; APJ antag: inactive; CCR6 antagonist: inactive; EBI2 antag: inactive; Beta2AR ag CP1: inactive; FAP fluor counter: inactive

How did Cc1ccccc1Cn1c(=O)n(-c2ccccc2)c(=O)c2ccc(C(=O)NCc3ccco3)cc21 do in these assays?
CXCR6 block: inactive; Beta2AR agonist: inactive; APJ agonist: inactive; APJ antag: inactive; EBI2 antag: inactive

What do the screens show for `CC(C)Oc1cccc(C(=O)NC(=S)Nc2cccc(C(F)(F)F)c2)c1`?
CXCR6 block: inactive; Beta2AR agonist: inactive; APJ agonist: inactive; APJ antag: inactive; EBI2 antag: inactive

What do the screens show for `COc1ccc(C(=O)Nc2nc3cc4c(cc3s2)OCCO4)c(OC)c1`?
CXCR6 block: inactive; Beta2AR agonist: 54; APJ agonist: inactive; APJ antag: inactive; CCR6 antagonist: inactive; EBI2 antag: inactive; Beta2AR ag CP1: inactive; FAP fluor counter: inactive

Results for Cc1nc2ccc(-c3nc4cc(N)ccc4o3)cc2[nH]1 ?
CXCR6 block: inactive; Beta2AR agonist: 43; APJ agonist: inactive; APJ antag: inactive; CCR6 antagonist: inactive; EBI2 antag: inactive; Beta2AR ag CP1: inactive; FAP fluor counter: inactive

How did Cc1ccc(NC(=S)N/N=C2/CCCCc3ccccc32)cc1 do in these assays?
CXCR6 block: inactive; Beta2AR agonist: inactive; APJ agonist: inactive; APJ antag: inactive; CCR6 antagonist: inactive; EBI2 antag: inactive

Results for CCC(C)c1ccc(O)c(NC(=O)c2cccnc2)c1 (configuration not stated) ?
CXCR6 block: inactive; Beta2AR agonist: inactive; APJ agonist: inactive; APJ antag: inactive; CCR6 antagonist: inactive; EBI2 antag: inactive

What do the screens show for `Cc1ccc(OCC(=O)Nc2ccc3c(c2)nc(CCN2CCN(C)CC2)n3C)cc1`?
CXCR6 block: inactive; Beta2AR agonist: inactive; APJ agonist: inactive; APJ antag: inactive; CCR6 antagonist: inactive; EBI2 antag: inactive; Beta2AR ag CP1: inactive; FAP fluor counter: inactive

How did O=C(CNC(=O)c1ccc(S(=O)(=O)N2CCCC2)cc1)N/N=C/c1ccccc1 do in these assays?
CXCR6 block: inactive; Beta2AR agonist: inactive; APJ agonist: inactive; APJ antag: inactive; CCR6 antagonist: inactive; EBI2 antag: inactive

What do the screens show for `CC(C)(C)C1CCC(C(=O)Nc2ccccc2)CC1` (configuration not stated)?
CXCR6 block: inactive; Beta2AR agonist: 51; APJ agonist: inactive; APJ antag: inactive; CCR6 antagonist: inactive; EBI2 antag: inactive; Beta2AR ag CP1: inactive; FAP fluor counter: inactive

Results for c1ccc(-c2nccc(-c3ccc(-n4cnc5ccccc54)cc3)n2)cc1 ?
CXCR6 block: inactive; Beta2AR agonist: 71; APJ agonist: inactive; APJ antag: inactive; CCR6 antagonist: inactive; EBI2 antag: inactive; Beta2AR ag CP1: inactive; FAP fluor counter: inactive

Results for CCOC(=O)c1c(NC(=O)COc2ccccc2OCC)sc2c1CC(C)(C)NC2(C)C ?
CXCR6 block: inactive; Beta2AR agonist: 62; APJ agonist: inactive; APJ antag: inactive; CCR6 antagonist: inactive; EBI2 antag: inactive; Beta2AR ag CP1: inactive; FAP fluor counter: inactive
